Source: PubChem BioAssay (several laboratories)
Rows were chosen to be rich in hits. Some 4.7% of all compounds tested hit in one or more screens of this group.
RGS4 block – RGS4 inhibitors, primary screen, cell-based, HEK293 M3R inducible RGS4, calcium flux; Regulator of G-protein signaling 4 (Homo sapiens), P49798; B-score at 10 µM; 0.45% of 310,000 active; Fluo-4 calcium flux; active compounds read high; triggered by carbachol at its EC20; AID 463165, 2010;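 active = B-score, a plate-corrected calcium signal, over three deviations above library mean, with baseline fluorescence within five deviations of library mean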;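 note: RGS4 expression induced by doxycycline in cells with stable M3 receptor; B-score is computed from the integrated fluorescence ratio over baseline after carbachol; higher B-score means a larger calcium signal and so more RGS4 inhibition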
MrgX1 ag – agonists of human MrgX1 receptor, primary screen, HEK293 cells, Fluo-4 calcium flux; Mas-related G-protein coupled receptor member X1 (Homo sapiens), Q96LB2; Fluo-4 calcium fluorescence, agonist mode; active compounds read high; B-score at 10 µM; 0.44% of 310,000 active; AID 588627, 2011;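 active = calcium response B-score plate-corrected fluorescence ratio at least 3 library SD, with starting fluorescence B-score inside 5 SD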
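Assay system: MrgX1-expressing HEK293 cells / Amount: fifteen thousand cells per well / Doses: test compound in the initial addition of three / Timing: cells plated overnight, dye loaded 0.5 h 37 °C, 0.5 h room temperature / Technique: kinetic calcium dye fluorescence, Fluo-4 NW / Control set: positive and negative controls per plate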
MrgX1 antagonist – antagonists of human MrgX1 receptor, primary screen, HEK293 cells, Fluo-4 calcium flux | 1.3% of 310,000 active | B-score at 10 µM | Mas-related G-protein coupled receptor member X1 (Homo sapiens), Q96LB2 | BAM8-22 antagonism; active compounds read low;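 active = calcium-response B-score plate-corrected more than 3 library SD below zero, starting fluorescence within 5 deviations, no agonist response on first addition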;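 note: peak minus trough fluorescence over baseline after final BAM8-22 challenge near maximal dose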
MrgX1 PAM – positive allosteric modulators of MrgX1, primary screen, HEK293 cells, Fluo-4 calcium flux. B-score at 10 µM. Mas-related G-protein coupled receptor member X1 (Homo sapiens), Q96LB2. 0.63% of 310,000 active. FDSS; active compounds read high;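 active = plate-corrected calcium response at least 3 library SD above typical, normal starting fluorescence, not activating the receptor alone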;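 note: compound read alongside a low EC10 to EC30 dose of BAM8-22 agonist; peak minus trough fluorescence over baseline measured at the second addition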
Cl transport mod – KCC2 cotransporter modulators, thallium flux, primary screen, cell-based, HEK293 KCC2, FluoZin-2 fluorescence, MLSMR | KCC2 cells, thallium flux FluoZin-2 fluorescence | B-score of Tl+ flux slope (higher = more flux/activation; lower = inhibition) at 10 µM | 2.2% of 190,000 active | AID 1456, 2008;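 active = thallium flux slope and its plate-corrected score both differing from the plate sample mean at a set confidence after two filtering rounds, in either direction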;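 note: slope of fluorescence scaled to starting intensity during 10 to 20 s after thallium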
RGS4 pot – RGS4 potentiators or activators, primary screen, cell-based, HEK293 M3R inducible RGS4, calcium flux; carbachol calcium flux Fluo4; active compounds read low; B-score at 10 µM; 0.92% of 310,000 active;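 active = B-score of the integrated calcium signal more than 4 SD below the library mean, with starting fluorescence not abnormally high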;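 note: negative B-score means reduced calcium response which marks RGS4 activation or potentiation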
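System – HEK293 FlpIn-TREx cells, stable M3R, doxycycline-inducible RGS4 · Reagent – ECmax carbachol challenge · Times – compound preincubation 20 min at room temperature before agonist · Technique – Fluo4 fluorescence kinetic imaging of calcium · Measure – B score of integrated Fluo4 ratio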
KCC2 secondary – KCC2 modulators in sodium-free buffer, confirmation, cell-based, HEK293 KCC2, thallium flux, secondary assay; shares compounds with Cl transport mod; FluoZin2 fluorescence; active compounds read high; normalised thallium flux (F/F0 slope) at 10 µM; 15% of 3,700 active; AID 1713, 2009;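 active = thallium flux slope above the same plate's solvent-only control mean plus 3 SD; inconclusive = the two replicate wells disagree; inactive = no significant difference from solvent-only control wells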
KCC2 bumet counter – thallium flux persisting under bumetanide in KCC2 cells, confirmation, counter-screen for KCC2 modulator project, cell-based, HEK293 KCC2, FluoZin2, secondary assay 3 | shares compounds with Cl transport mod | HEK293-KCC2 + bumetanide/ouabain; active compounds read high | normalized thallium flux at 10 µM | 49% of 3,700 active;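 active = thallium entry rate above the same plate's blocked-transporter control wells by more than 3 SD; inconclusive = the two repeat wells disagree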;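 note: raw slope of fluorescence over initial fluorescence between 10 and 20 s after thallium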
KCC2 sec2 – KCC2 modulators without ouabain present, confirmation, cell-based, HEK293 KCC2, thallium flux, FluoZin2, secondary assay 2. shares compounds with Cl transport mod. thallium flux FluoZin2 fluorescence; actives lie on both sides; F/F0 rise rate, 10–20 s post-thallium. 23% of 3,700 active. AID 1715, 2009. normalized thallium flux at 10 µM;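 active = thallium flux slope more than 3 SD above or below the plate's solvent-only control mean, mostly below; inconclusive = the two repeat wells disagreed; inactive = no significant shift from solvent-only controls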
HEK counter1 – thallium flux modulation in parental HEK cells, confirmation, counter-screen for KCC2 modulator project, cell-based, counterscreen 1. shares compounds with Cl transport mod. HEK293 parental cells, thallium flux FluoZin2, ouabain; baseline-ratio fluorescence slope, 10–20 s after thallium. thallium flux rate (normalised fluorescence) at 10 µM. 46% of 3,700 active. AID 1716, 2009;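 active = thallium flux rate significantly above the same plate's solvent-only control wells, beyond their mean plus 3 SD; inconclusive = the two replicate wells gave conflicting results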
KCC2 ouabain – KCC2 inhibitors and activators, ouabain retest, confirmation, HEK-KCC2 cells. shares compounds with Cl transport mod. HEK293-KCC2, thallium flux FluoZin2 fluorescence; bidirectional: low = inhibitor, high = activator. raw Tl+ flux slope (below DMSO = inhibition, above = activation) at 10 µM. 48% of 3,700 active. AID 1717, 2009;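 active = thallium flux slope beyond 3 SD from same-plate DMSO control mean in most replicates, usually higher, sometimes lower; inconclusive = repeat tests gave conflicting results; inactive = no significant difference from controls in most replicates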;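 note: slope of initial-normalized fluorescence between seconds 10 and 20 after thallium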
HEK counter2 – native HEK Tl+ uptake effects, second counter-screen – HEK cells, counterscreen 2, counter-screen for KCC2 modulator project, confirmation | 33% of 3,700 active | thallium flux slope at 10 µM | HEK293 parental, thallium flux FluoZin-2 fluorescence slope | shares compounds with Cl transport mod;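 active = thallium flux slope above the same plate's solvent-control mean plus 3 SD in both duplicate wells; inconclusive = duplicate wells that disagreed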;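 note: run without ouabain in cells lacking the KCC2 cotransporter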
Large screens that a line does not name were inactive (follow-up assays come after a bar, where shown).

Cc1ccccc1C(=O)NC(=S)Nc1ccccc1C(F)(F)F	none (no result: Cl transport mod)
COc1ccc(CCNc2oc(COc3ccccc3)nc2C#N)cc1	none (no result: Cl transport mod) | KCC2 secondary inactive | KCC2 bumet counter inactive | KCC2 sec2 inactive | HEK counter1 inconclusive | KCC2 ouabain inconclusive | HEK counter2 inactive
COc1ccccc1N(CC(=O)Nc1cccc(C(F)(F)F)c1)S(C)(=O)=O	none
Cc1ccc(-c2ccnc(=S)[nH]2)cc1	none (no result: Cl transport mod) | KCC2 secondary 0.023 | KCC2 bumet counter 0.032 | KCC2 sec2 0.041 | HEK counter1 0.033 | KCC2 ouabain 0.034 | HEK counter2 0.035
Cc1ccc(NC(=O)C(=O)NNC(=O)c2ccccc2C)cc1Cl	Cl transport mod 46 | KCC2 secondary 0.048 | KCC2 bumet counter 0.11 | KCC2 sec2 0.052 | HEK counter1 inconclusive | KCC2 ouabain 0.087 | HEK counter2 0.043
CN1c2ccccc2C(C)(C)[C@]12C=Cc1cc(O)ccc1O2	Cl transport mod -3.4 | KCC2 secondary inactive | KCC2 bumet counter inconclusive | KCC2 sec2 inactive | HEK counter1 inactive | KCC2 ouabain 0.016 | HEK counter2 inactive
CC1(C)Cc2c(sc(NC(=O)c3ccc(S(=O)(=O)N4CCCCCC4)cc3)c2C#N)C(C)(C)N1	none (no result: Cl transport mod)
Cc1ccc(/C=N/n2c(-c3ccncc3)n[nH]c2=S)cc1	none (no result: MrgX1 ag, MrgX1 antagonist, MrgX1 PAM)
COc1ccccc1C(=O)NNC(=O)C(=O)Nc1ccc(C)c(Cl)c1	none (no result: Cl transport mod)
Cc1nc2ccc(NC(=O)c3ccccc3)cc2s1	none
COCc1ccc(CN2CCC(C(=O)Nc3cccc(-c4cscn4)c3)CC2)o1	none (no result: Cl transport mod)
CN(Cc1ccccc1)c1oc(COc2ccccc2F)nc1C#N	none (no result: Cl transport mod) | KCC2 secondary inactive | KCC2 bumet counter inactive | KCC2 sec2 inactive | HEK counter1 inactive | KCC2 ouabain inconclusive | HEK counter2 inactive
CCOCCCNC(=O)/C(C#N)=C/c1cc(Br)c(O)c(Br)c1	Cl transport mod -4 (no result: MrgX1 ag, MrgX1 antagonist, MrgX1 PAM) | KCC2 secondary inactive | KCC2 bumet counter inactive | KCC2 sec2 inactive | HEK counter1 inactive | KCC2 ouabain inactive | HEK counter2 inactive
CCOC(=O)c1c(-c2ccc(OCC)cc2)csc1NC(=O)CCN1C(=O)c2ccccc2C1=O	none
